# Source: PubChem (several laboratories)
# HNF4A DNA FP: change in binding of human HNF4 alpha to DNA; P41235; hit rate 0.3% among 360,000; HNF4a-FITC DNA binding, fluorescence polarization, 1 h; activity change, % at 10 µM; AID 1224865; in the data active = activity change above about 30%, passing the limit was not always enough
# Rpn11 inh: blocks the human proteasome subunit Rpn11 | human 26S proteasome, Ub4-pepOG fluorescence polarization; 20S core pre-blocked with epoxomicin | calls only at 20 µM | hit rate 0.59% among 360,000 | AID 588493;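 active = inhibition at 20 µM, scaled to each plate's controls, above about 33%, limit read from the data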
# TPT1 inh: C. albicans TPT1 enzyme inhibition | hit rate 0.81% among 300,000 | inhibition, % at 5 µM | recombinant caTPT1, FP RNA substrate dephosphorylation;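 active = inhibition above the mean of all tested compounds plus 3 SD, set per screening campaign, cut at about 24% in these data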
# CSN inh: inhibitors of human CSN-mediated cullin deneddylation; Q92905; Purified CSN, SCF-Nedd8-OG deneddylation, fluorescence polarization; inhibition, % at 12.5 µM; hit rate 0.38% among 360,000; AID 651999;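 active = pattern-corrected inhibition above about 35%, with an unprinted fluorescence ratio check between 0.5 and 1.5, limit read from the data, passing the limit was not always enough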
#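 Test system: purified human Csn5 enzyme expressed in HEK293T cells. Amount: 0.24 nM enzyme. Reagent: SCFSkp2-Nedd8OG substrate at 10 nM final. Schedule: 90 min incubation of compound, enzyme and substrate at room temperature. Detection: fluorescence polarization. Read-out: % inhibition of substrate cleavage by Csn5.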
# Rpn11 confirm: Rpn11 inhibition confirmation, single concentration; shares compounds with Rpn11 inh; purified human 26S proteasome, Ub4-pepOG fluorescence polarization; proteasome pretreated with epoxomicin; inhibition, % at 20 µM; hit rate 29% among 1,900; AID 602318
# MMP-2 inh: blocks human MMP-2, flagging nonselective RPN11 hits; recombinant MMP-2, FRET peptide cleavage fluorescence; inhibition, % at 20 µM; shares compounds with Rpn11 inh; hit rate 4% among 1,900; AID 602330;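 also: human MMP-2 activated beforehand with APMA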
# Thrombin inh: counter-screen for RPN11 inhibitors: inhibition of bovine thrombin. shares compounds with Rpn11 inh. bovine thrombin cleavage of Ub4-pepOG, fluorescence polarization. inhibition, % at 20 µM. hit rate 13% among 1,900;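 active = mean inhibition at least 40% at 20 µM, or signal 3 deviations below plate average, so some actives read negative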
# Target sequence (P00735 whole entry, looked up): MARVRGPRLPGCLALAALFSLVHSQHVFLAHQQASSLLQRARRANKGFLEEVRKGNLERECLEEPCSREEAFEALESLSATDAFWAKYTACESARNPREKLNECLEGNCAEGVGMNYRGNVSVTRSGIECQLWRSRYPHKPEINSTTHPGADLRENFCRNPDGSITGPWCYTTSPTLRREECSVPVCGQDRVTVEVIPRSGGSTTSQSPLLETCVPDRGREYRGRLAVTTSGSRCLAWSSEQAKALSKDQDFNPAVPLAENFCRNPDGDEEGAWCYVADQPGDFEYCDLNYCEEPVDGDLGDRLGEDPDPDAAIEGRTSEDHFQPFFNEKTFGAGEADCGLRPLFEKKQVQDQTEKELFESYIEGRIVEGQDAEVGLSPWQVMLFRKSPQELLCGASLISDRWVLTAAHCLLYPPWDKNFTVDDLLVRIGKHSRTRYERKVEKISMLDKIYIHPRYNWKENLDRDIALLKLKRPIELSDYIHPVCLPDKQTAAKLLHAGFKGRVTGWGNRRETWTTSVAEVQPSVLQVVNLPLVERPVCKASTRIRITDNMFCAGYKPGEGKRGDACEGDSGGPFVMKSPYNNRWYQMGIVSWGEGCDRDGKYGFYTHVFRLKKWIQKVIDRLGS
# A number is an active result; - = inactive; . = no result shown; + = active, no number. Only some compounds are listed: those with a hit (about 1.5% of all), similar ones and a draw of the others. Rule as the data show it, unless noted: active = inhibition above about 40%; inactive = the rest.
SMILES,HNF4A DNA FP,Rpn11 inh,TPT1 inh,CSN inh,Rpn11 confirm,MMP-2 inh,Thrombin inh
C#CCOCCOCCOCCNc1nc(N2CCN(C(=O)CCCCCCCCCCNC(=O)[C@H](CO)n3cc(CCCCCN)nn3)CC2)nc(N2CCN(C(=O)CCCCCCCCCCNC(=O)[C@H](CCCN=C(N)N)n3cc(C[C@@H](C)CC)nn3)CC2)n1,.,.,-,.,.,.,.
CN(C)C(=O)CSc1cccc2cccnc12,-,+,-,-,-,-,-
C[C@@H]1CN([C@H](C)CO)C(=O)c2cc(Br)cnc2O[C@H]1CN(C)C(=O)Nc1ccc2c(c1)OCO2,-,-,.,-,.,.,.
O=C(C[C@H]1C[C@H](C(=O)N2CCCCC2)[C@@]2(CCc3ccccc3)c3[nH]c4cc(-c5ccco5)ccc4c3CCN2C1=O)NCCC1=CCCCC1,-,+,.,-,-,-,-
CC(=O)c1ccc(S(=O)(=O)Oc2ccc(C(=O)O)cc2Cl)cc1,-,-,.,-,.,.,.
O=S1(=O)C[C@@H](N2CCC[C@@H]2CO)[C@H](COCc2ccccc2)N1,-,-,.,-,.,.,.
O=C1NC(=S)S/C1=C\c1cc2ccccc2nc1N1CCCCC1,-,+,-,-,74,-,46
O=C(CCN1C(=O)NC2(CCCC2)C1=O)Nc1ccc(-c2nc3ccccc3s2)cc1,-,+,.,-,61,-,48
O=C(O)c1ccccc1-c1ccc(C=c2sc3nc4cc(Br)cnc4n3c2=O)o1,-,+,.,-,+,70,184
O=C(O)c1ccc2c3c(cccc13)C(=O)N(c1ccccc1)C2=O,-,-,-,-,.,.,.
Cc1nc2sc3c(c2c(=O)[nH]1)CCC3,-,-,-,-,.,.,.
O=C(CSc1n[nH]c(-c2ccncc2)n1)Nc1ccccc1Cl,-,-,-,-,.,.,.
N#C/C(=C/c1ccc(N2CCCCC2)o1)C(=O)Nc1ccc2ccccc2c1,-,.,.,-,.,.,.
Cc1cc(C)c(S(=O)(=O)n2ccc(-c3ccc(OCCN(C)c4ccccn4)cc3)n2)c(C)c1,-,+,-,-,-,-,-
Cc1ccc(-n2cc(S(=O)(=O)c3ccc(C)cc3)[nH]c2=O)cc1,-,-,-,-,.,.,.
CS(=O)(=O)c1ccc(Cl)c(NC(=O)COC(=O)CCN2C(=O)C3CC=CCC3C2=O)c1 (centres undefined),-,-,.,-,.,.,.
CCC1(c2ccc(F)cc2)NC(=O)N(CC(=O)Nc2ccc(-c3nc4ccc(C)cc4s3)cc2)C1=O (centres undefined),-,+,-,-,-,-,-
Cn1cc([C@@H]2C[C@H]3CN(Cc4cccc(Cl)c4)C(=O)[C@]34CCCN24)c2ccccc21,-,+,-,-,53,-,65
CC(C)COc1ccc(-c2nn(-c3ccccc3)cc2/C=C2/SC(=S)N(CC(=O)O)C2=O)cc1,-,+,-,-,40.6,-,48.8
O=C(OCCOc1ccccc1F)c1cccc(S(=O)(=O)N2CCOCC2)c1,-,-,.,-,.,.,.
C#CCOCCOCCOCCNc1nc(N2CCN(C(=O)[C@H](CCCN=C(N)N)n3cc(C(N)[C@@H](C)CC)nn3)CC2)nc(N2CCN(C(=O)[C@H](CCCCN)n3cc([C@@H](N)CC(N)=O)nn3)CC2)n1 (some centres undefined),-,-,.,-,.,.,.
O=C(C[C@H]1C[C@H](C(=O)N2CCCCC2)[C@@]2(CCc3ccccc3)c3[nH]c4cc(-c5ccco5)ccc4c3CCN2C1=O)NCc1cccc(C(F)(F)F)c1,-,+,.,-,-,-,-
COc1cc(F)ccc1-c1csc(C(C)(NC(C)=O)c2ccccc2)n1 (centres undefined),-,-,.,-,.,.,.
O=C(NCCCn1ccnc1)c1ccc(-c2cccc(Cl)c2Cl)o1,-,-,.,-,.,.,.
O=S(=O)(NCCC1=CCCCC1)c1c(Cl)cccc1Cl,-,-,-,-,.,.,.
Cc1cc2nc(CS)[nH]c2cc1C,-,+,-,-,53,-,-
COc1ccc2c(c1)CCCC21NC(=O)N(CC(=O)N2CC(C)OC(C)C2)C1=O (centres undefined),-,-,.,-,.,.,.
